In ChEMBL document CHEMBL1124349, “Novel benzodiazepine receptor partial agonists: oxadiazolylimidazobenzodiazepines” (J Med Chem, 1989):

Assays:
[1] = molecular target: GABA-A receptor; anion channel (Rattus norvegicus) (UniProt O09028+P15431+P18506+P18508+P19969+P20236+P23574+P23576+P28471+P28473+P30191+P62813+P63079+P63138+Q91ZM7+Q9ES14); assay: Ratio of binding affinity to the GABA-A receptor in the presence and absence of GABA; type: protein-complex assay
In short: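 [3H]-Ro 15-1788 displacement in washed rat cortical membranes (Krebs/HEPES pH 7.4, nipecotic acid 10^-4 M, 30 °C, 60 min) run with and without GABA at 0.3 mM. Nonspecific binding was defined by 3 μM clonazepam, and read-out was filtration with scintillation counting. The value is the ratio of the affinities obtained with GABA and without it.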

[2] = molecular target: GABA-A receptor; anion channel; assay: Inhibition of [3H]-Ro- 15-1788 binding to GABA-A benzodiazepine receptor of rat cortical membranes; type: cell membranes, Membrane
In short: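 Rat (Sprague–Dawley, 250-300 g) cortical membranes, water-washed and frozen at -20 °C ≥18 h, then washed repeatedly in Krebs/HEPES pH 7.4. Incubated with 0.2-0.5 mg protein, [3H]-Ro 15-1788 (5 nM stock added), 10^-4 M nipecotic acid, 30 °C for 60 min. Nonspecific binding with 3 μM clonazepam. Filtration, scintillation counting.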

Question: What does the source list for `Cc1noc(-c2ncn3c2CN=C(c2ccccc2)c2ccccc2-3)n1`?
Answer: GABA shift [1]: 1.94; IC50 [2]: 24 nM
